The term solubility denotes how much of the substance goes into solution per volume. A lower solubility goes with little dissolved substance.

Converted amounts (≈) assume the structure as drawn.

Data on 3 compounds can be found in publication PMC6038876 (Drug Design, Development and Therapy, 2018).

The conditions of data set [1]: cited from earlier work.
For data set [2] the following is noted: pH 8–10; cited from earlier work.
A short description of data set [3]: Solubility of EDR, PM and NEF in simulated body fluids and water.
Another data set deals with P-glycoprotein (Pgp). The note with it: cited from earlier work.
A short description of data set [4]: Kinetic solubility study of SNMSDs and EDR in SIF pH 6.8. In kind it is physicochemical.
Data set [5] can be described thus: In vitro dissolution study. In kind it is physicochemical. The method in brief:
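USP type II (paddle) apparatus at 37°C and 50 rpm, with 900 mL of SGF (pH 1.2) or SIF (pH 6.8). Samples were taken at 5, 15, 30, 45, 60, 90 and 120 min, with media replaced, then passed through a 0.45 µm filter and diluted with mobile phase as needed. They were quantified by HPLC-UV at 240 nm (water:methanol:acetic acid 100:100:1, 1 mL/min). Release data were fitted to zero-order, first-order, Higuchi, Hixson–Crowell and Korsmeyer–Peppas models. f1 and f2 were calculated comparing the unformulated and formulated drug profiles.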

The next data set concerns UGT enzymes. The note with it: cited from earlier work.
Data set [6] concerns glucuronidation of EDR in rat liver microsomes. Put plainly: Microsomal incubation assay of EDR glucuronidation. As to conditions: SOL 1%. The format is in vitro ADME.
The nature of data set [7]: Miscibility study: solubility of EDR in polymeric carrier solutions. The note with it: 10% (w/v) polymer in water.
Setting [8] is: dissolution profiles in SGF vs SIF.

`CC1=NN(c2ccccc2)C(=O)C1` [EDR, 3-methyl-1-phenyl-2-pyrazolin-5-one]: the “solubility in SGF” value in data set [1] is 8260 ± 1420 µg/mL (≈ 47.4 mM). In data set [2], the “degradation at alkaline conditions” value is “dramatic degradation”. For the same compound, the “solubility in SGF (pH 1.2) compared to solubility in water” value in data set [3] (SGF pH 1.2) is recorded as 4.46 fold. The “solubility in SIF compared to solubility in water” value in data set [3] (SIF pH 6.8 and 7.4) was “insignificant difference”. For the same compound, the “substrate of P-glycoprotein (Pgp)” value in the data set on P-glycoprotein (Pgp) is “substrate”. Further, the solubility in [4] was determined as 2290 ± 320 µg/mL (≈ 13.1 mM). For the same compound, in data set [5] (SGF), the “release kinetic model followed” value is listed as “Hixson–Crowell”, the “release kinetics: First order” value came to 0.834, the “release kinetics: Higuchi matrix” value is recorded as 0.8501 and the “release kinetics: Hixson–Crowell” value was determined as 0.9216. In [5] (SGF), the “release kinetics: Korsmeyer–Peppas” value is 0.8636 and the “release kinetics: Zero order” value turned out to be 0.6077. Further, in data set [5] (SGF (pH 1.2), within 15 min), the “release / dissolution in SGF” value came to 100%. Also, in data set [5] (SIF), the “release kinetic model followed” value is reported as “Korsmeyer–Peppas”, the “release kinetics: First order” value turned out to be 0.9609, the “release kinetics: Higuchi matrix” value is 0.97 and the “release kinetics: Hixson–Crowell” value is 0.9718. In addition, in data set [5] (SIF), the “release kinetics: Korsmeyer–Peppas” value is given as 0.9895, the “release kinetics: Zero order” value was found to be 0.7947 and the release mechanism entry is on record as “anomalous transport (non-Fickian)”. For the same compound, the “release in SIF” value in [5] (SIF (pH 6.8), in 120 min) came out at 85%. In addition, in [5] (setting [8]), the “f1 value (dissimilarity factor)” value stood at 26 and the “f2 value (similarity factor)” value is listed as 14. The dissolution in data set [5] (within 15 min in the 900 mL of dissolution media) is listed as 100%. Also, in the data set on UGT enzymes, the “substrate of UGT enzymes” value is “substrate”.
`CC1(C)C2CCC1(C)C(O)C2` (stereo not drawn) [borneol]: the “inhibitory effect on glucuronidation of EDR” value in data set [6] is recorded as 37.56%.
In the case of hydroxypropyl-β-cyclodextrin [HP-β-CD], in [7], the “improvement in the aqueous solubility of EDR” value came out at 3.49 fold.
